Reference: ChEMBL document CHEMBL4266027, “Cyanobufalins: Cardioactive Toxins from Cyanobacterial Blooms” (J Nat Prod, 2018)

Key:
BT-474 = assay: Cytotoxicity against human BT474 cells assessed as decrease in cell viability after 72 hrs by MTS assay; type: functional, cell-based; conditions: BT-474, 72 h
How it was run: (§1)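 Cell proliferation assay using the MTS reagent. Compounds were tested as a dilution series, and EC50 values were derived from the concentration–response data.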

SK-OV-3 = assay: Cytotoxicity against human SKOV3 cells assessed as decrease in cell viability after 72 hrs by MTS assay; type: functional, cell-based; conditions: SK-OV-3, 72 h; how it was run: as §1
PANC-1 = assay: Cytotoxicity against human PANC1 cells assessed as decrease in cell viability after 72 hrs by MTS assay; type: functional, cell-based; conditions: PANC-1, 72 h; how it was run: as §1
HCT-116 = assay: Cytotoxicity against human HCT116 cells assessed as decrease in cell viability after 72 hrs by MTS assay; type: functional, cell-based; conditions: HCT-116, 72 h; how it was run: as §1
HepG2 = assay: Cytotoxicity against human HepG2 cells assessed as decrease in cell viability after 72 hrs by MTS assay; type: functional, cell-based; conditions: HepG2, 72 h; how it was run: as §1
DU-145 = assay: Cytotoxicity against human DU145 cells assessed as decrease in cell viability after 72 hrs by MTS assay; type: functional, cell-based; conditions: DU-145, 72 h; how it was run: as §1
HT-1080 = assay: Cytotoxicity against human HT1080 cells assessed as decrease in cell viability after 72 hrs by MTS assay; type: functional, cell-based; conditions: HT-1080, 72 h; how it was run: as §1
MES-SA = assay: Cytotoxicity against human MESSA cells assessed as decrease in cell viability after 72 hrs by MTS assay; type: functional, cell-based; how it was run: as §1
MES-SA/Dx5 = assay: Cytotoxicity against human MES-SA/Dx5 cells assessed as decrease in cell viability after 72 hrs by MTS assay; type: functional, cell-based; conditions: MES-SA/Dx5, 72 h; how it was run: as §1
786-0 = assay: Cytotoxicity against human 786-O cells assessed as decrease in cell viability after 72 hrs by MTS assay; type: functional, cell-based; conditions: 786-0, 72 h; how it was run: as §1
Daudi = assay: Cytotoxicity against human Daudi cells assessed as decrease in cell viability after 72 hrs by MTS assay; type: functional, cell-based; how it was run: as §1
THP-1 = assay: Cytotoxicity against human THP1 cells assessed as decrease in cell viability after 72 hrs by MTS assay; type: functional, cell-based; conditions: THP-1, 72 h; how it was run: as §1
HeLa = assay: Cytotoxicity against human HeLa cells assessed as decrease in cell viability after 72 hrs by MTS assay; type: functional, cell-based; how it was run: as §1
MCF7 = assay: Cytotoxicity against human MCF7 cells assessed as decrease in cell viability after 72 hrs by MTS assay; type: functional, cell-based; conditions: MCF7, 72 h; how it was run: as §1
BXPC-3 = assay: Cytotoxicity against human BxPC3 cells assessed as decrease in cell viability after 72 hrs by MTS assay; type: functional, cell-based; conditions: BXPC-3, 72 h; how it was run: as §1
LoVo = assay: Cytotoxicity against human LoVo cells assessed as decrease in cell viability after 72 hrs by MTS assay; type: functional, cell-based; how it was run: as §1
[1] = Cytotoxicity against human LOX cells assessed as decrease in cell viability after 72 hrs by MTS assay; type: functional, cell-based; how it was run: as §1
U-87 MG = assay: Cytotoxicity against human U87MG cells assessed as decrease in cell viability after 72 hrs by MTS assay; type: functional, cell-based, U-87MG ATCC; how it was run: as §1
NCI-N87 = assay: Cytotoxicity against human NCI-N87 cells assessed as decrease in cell viability after 72 hrs by MTS assay; type: functional, cell-based; conditions: NCI-N87, 72 h; how it was run: as §1
A549 = assay: Cytotoxicity against human A549 cells assessed as decrease in cell viability after 72 hrs by MTS assay; type: functional, cell-based; conditions: A549, 72 h; how it was run: as §1
NCI-H1975 = assay: Cytotoxicity against human NCI-H1975 cells assessed as decrease in cell viability after 72 hrs by MTS assay; type: functional, cell-based; conditions: NCI-H1975, 72 h; how it was run: as §1
MV4-11 = assay: Cytotoxicity against human MV411 cells assessed as decrease in cell viability after 72 hrs by MTS assay; type: functional, cell-based; conditions: MV4-11, 72 h; how it was run: as §1
MDA-MB-468 = assay: Cytotoxicity against human MDA-MB-468 cells assessed as decrease in cell viability after 72 hrs by MTS assay; type: functional, cell-based; conditions: MDA-MB-468, 72 h; how it was run: as §1
HUVEC = assay: Cytotoxicity against human HUVEC cells assessed as decrease in cell viability after 72 hrs by MTS assay; type: cell-based; how it was run: as §1
MRC5 = assay: Cytotoxicity against human MRC5 cells assessed as decrease in cell viability after 72 hrs by MTS assay; type: cell-based; conditions: MRC5, 72 h; how it was run: as §1
H22 = assay: Cytotoxicity against mouse H22 cells assessed as decrease in cell viability after 72 hrs by MTS assay; type: functional, cell-based; conditions: H22, 72 h; how it was run: as §1
CCRF S-180 = assay: Cytotoxicity against mouse S180 cells assessed as decrease in cell viability after 72 hrs by MTS assay; type: functional, cell-based; conditions: CCRF S-180, 72 h; how it was run: as §1

Compound `CC1(C)[C@@H](OC(N)=O)[C@H]2O[C@H]2[C@]2(C=O)[C@H]3CC[C@]4(C)[C@@H](c5ccc(=O)oc5)[C@@H](Cl)C[C@]4(O)C3=CC[C@@H]12` has an EC50 (BT-474) of 3.9 nM, an EC50 (SK-OV-3) of 6.1 nM and an EC50 (PANC-1) of 2.4 nM. The EC50 (HCT-116) was 5.9 nM, the EC50 (HepG2) was 3.2 nM and the EC50 (DU-145) was 7.2 nM. It also gave an EC50 (HT-1080) of 5.4 nM, an EC50 (MES-SA) of 7.4 nM and an EC50 (MES-SA/Dx5) of 5.7 nM. For the same compound, the EC50 (786-0) was 2.6 nM, the EC50 (Daudi) was 2.8 nM and the EC50 (THP-1) was 4.1 nM. The EC50 (HeLa) was 5.1 nM, the EC50 (MCF7) was 15 nM and the EC50 (BXPC-3) was 5.5 nM. The EC50 (LoVo) was 6 nM, the EC50 [1] was 3.2 nM and the EC50 (U-87 MG) was 6.4 nM. For the same compound, the EC50 (NCI-N87) was 6.3 nM, the EC50 (A549) was 3.8 nM and the EC50 (NCI-H1975) was 4.9 nM. It also gave an EC50 (MV4-11) of 6.4 nM, an EC50 (MDA-MB-468) of 8.4 nM and an EC50 (HUVEC) of 7.7 nM. The EC50 (MRC5) was 2.7 nM, the EC50 (H22) was 2400 nM and the EC50 (CCRF S-180) was > 20000 nM.
